{"source": "ChEMBL document CHEMBL4265973", "about": "“Broad-spectrum antibacterial amphiphilic aminoglycosides: A new focus on the structure of the lipophilic groups extends the series of active dialkyl neamines” (Eur J Med Chem, 2018)", "key": {"Staphylococcus aureus [1]": {"system": "Staphylococcus aureus", "assay": "Antibacterial activity against Staphylococcus aureus SA-1 expressing NorA pump by microdilution assay"}, "Staphylococcus aureus [2]": {"system": "Staphylococcus aureus", "assay": "Antibacterial activity against Staphylococcus aureus ATCC 25923 by microdilution assay", "type": "functional", "procedure,_shortened": "(§1)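 Broth microdilution MIC per CLSI recommendations, fresh culture in cation-adjusted Mueller-Hinton broth, starting inoculum 10^6 cells.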"}, "Klebsiella pneumoniae": {"system": "Klebsiella pneumoniae", "assay": "Antibacterial activity against Klebsiella pneumoniae 700603 by microdilution assay", "type": "functional", "procedure,_shortened": "(§2)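 Broth microdilution per CLSI recommendations, using a fresh culture in cation-adjusted Mueller-Hinton broth (CA-MHB) and a starting inoculum of 10^6 cells; the MIC is the value read.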"}, "Pseudomonas aeruginosa [3]": {"system": "Pseudomonas aeruginosa", "assay": "Antibacterial activity against Pseudomonas aeruginosa PA406 harboring triABC deletion mutant by microdilution assay", "type": "functional", "procedure,_shortened": "as §1"}, "Staphylococcus aureus [4]": {"system": "Staphylococcus aureus", "assay": "Antibacterial activity against methicillin-resistant Staphylococcus aureus ATCC 33592 by microdilution assay", "type": "functional", "procedure,_shortened": "as §1"}, "[5]": {"assay": "(§3) Cytotoxicity against mouse J774 cells assessed as cell viability at 30 uM after 24 hrs by MTT assay relative to control", "type": "cell-based", "conditions": "J774 cells, read-out: Activity", "procedure,_shortened": "(§4)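 Murine J774 macrophages are exposed for 24 h to compound at 10 or 30 µM, then given 0.2 mg/mL MTT for 1 h. The reaction is stopped with DMSO and OD read at 570 nm; viability is metabolic activity as % of control. The number of independent experiments is given per value.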"}, "Pseudomonas aeruginosa [6]": {"system": "Pseudomonas aeruginosa", "assay": "Antibacterial activity against Pseudomonas aeruginosa ATCC 27853 measured over 1 month by microdilution assay", "type": "functional, organism-based", "procedure,_shortened": "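Serial passage of P. aeruginosa ATCC 27853 held continuously at half the MIC for up to 38 days. […] The new minimal inhibitory concentration is read by visual inspection, confirmed by agar dilution, and the drug level raised to match.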"}, "Escherichia coli [7]": {"system": "Escherichia coli", "assay": "Antibacterial activity against Escherichia coli PAZ505H8101 harboring AAC6'-1B by microdilution assay", "type": "functional", "procedure,_shortened": "as §1"}, "Escherichia coli [8]": {"system": "Escherichia coli", "assay": "microbe, parasite or virus in culture", "conditions": "ATCC 25922"}, "Pseudomonas aeruginosa [9]": {"system": "Pseudomonas aeruginosa", "assay": "Antibacterial activity against Pseudomonas aeruginosa PA22 harboring surexp MexXY by microdilution assay", "type": "functional", "procedure,_shortened": "as §1"}, "Pseudomonas aeruginosa [10]": {"system": "Pseudomonas aeruginosa", "assay": "Antibacterial activity against Pseudomonas aeruginosa ATCC 27853 by microdilution assay", "type": "functional", "procedure,_shortened": "as §2"}, "[11]": {"assay": "(§5) Cytotoxicity against mouse J774 cells assessed as cell viability at 10 uM after 24 hrs by MTT assay relative to control", "type": "cell-based", "conditions": "J774 cells, read-out: Activity", "procedure,_shortened": "as §4"}, "Acinetobacter lwoffii [12]": {"system": "Acinetobacter lwoffii", "assay": "Antibacterial activity against Acinetobacter lwoffii ATCC 17925 by microdilution assay", "type": "functional", "procedure,_shortened": "as §2"}, "Pseudomonas aeruginosa [13]": {"system": "Pseudomonas aeruginosa", "assay": "Antibacterial activity against Pseudomonas aeruginosa FO3 harboring AAC6'-2A by microdilution assay", "type": "functional", "procedure,_shortened": "as §1"}, "Acinetobacter lwoffii [14]": {"system": "Acinetobacter lwoffii", "assay": "Antibacterial activity against Acinetobacter lwoffii AI.88-483 harboring APH3'-6A by microdilution assay", "type": "functional", "procedure,_shortened": "as §1"}, "Escherichia coli [15]": {"system": "Escherichia coli", "assay": "Antibacterial activity against Escherichia coli L8058.1 harboring ANT2'-1A by microdilution assay", "type": "functional", "procedure,_shortened": "as §1"}, "J774 [16]": {"system": "J774", "assay": "as §3", "type": "cell-based", "conditions": "j774, 24 h, 30 µM", "procedure,_shortened": "as §4"}, "J774 [17]": {"system": "J774", "assay": "as §5", "type": "cell-based", "conditions": "j774, 24 h, 10 µM", "procedure,_shortened": "as §4"}, "Pseudomonas aeruginosa [18]": {"system": "Pseudomonas aeruginosa", "assay": "microbe, parasite or virus in culture", "conditions": "ATCC 27853"}, "Pseudomonas aeruginosa [19]": {"system": "Pseudomonas aeruginosa", "assay": "Antibacterial activity against Pseudomonas aeruginosa ATCC 27853 after 15 to 38 days by microdilution assay", "type": "functional"}}, "note": "Active and inactive are the calls of the source. The rule behind the calls is not given here."}
{"compound": "NC[C@H]1O[C@H](O[C@H]2[C@H](O)[C@@H](OCCCc3ccc4ccccc4c3)[C@H](N)C[C@@H]2N)[C@H](N)[C@@H](OCCCc2ccc3ccccc3c2)[C@@H]1O", "values": [{"measurement": "MIC", "setting": "Staphylococcus aureus [1]", "result": 2, "unit": "µg/mL"}, {"measurement": "MIC", "setting": "Staphylococcus aureus [2]", "result": 2, "unit": "µg/mL"}, {"measurement": "MIC", "setting": "Klebsiella pneumoniae", "result": 32, "unit": "µg/mL"}, {"measurement": "MIC", "setting": "Pseudomonas aeruginosa [3]", "result": "2 to 4", "unit": "µg/mL"}, {"measurement": "MIC", "setting": "Staphylococcus aureus [4]", "result": 2, "unit": "µg/mL"}, {"measurement": "viability at 24 h, 30 µM", "setting": "[5]", "result": 89.5, "unit": "%"}, {"measurement": "Activity", "setting": "Pseudomonas aeruginosa [6]", "result": "Active"}, {"measurement": "MIC", "setting": "Escherichia coli [7]", "result": "4 to 8", "unit": "µg/mL"}, {"measurement": "MIC", "setting": "Escherichia coli [8]", "result": 8, "unit": "µg/mL"}, {"measurement": "MIC", "setting": "Pseudomonas aeruginosa [9]", "result": 16, "unit": "µg/mL"}, {"measurement": "MIC", "setting": "Pseudomonas aeruginosa [10]", "result": "8 to 16", "unit": "µg/mL"}, {"measurement": "viability at 24 h, 10 µM", "setting": "[11]", "result": 91.1, "unit": "%"}, {"measurement": "MIC", "setting": "Acinetobacter lwoffii [12]", "result": 4, "unit": "µg/mL"}, {"measurement": "MIC", "setting": "Pseudomonas aeruginosa [13]", "result": 16, "unit": "µg/mL"}, {"measurement": "MIC", "setting": "Acinetobacter lwoffii [14]", "result": "32 to 64", "unit": "µg/mL"}, {"measurement": "MIC", "setting": "Escherichia coli [15]", "result": 16, "unit": "µg/mL"}]}
{"compound": "GENTAMICIN", "values": [{"measurement": "Activity", "setting": "J774 [16]", "result": 82.9, "unit": "%"}, {"measurement": "Activity", "setting": "J774 [17]", "result": 88.4, "unit": "%"}]}
{"compound": "O=C(O)c1cn(C2CC2)c2cc(N3CCNCC3)c(F)cc2c1=O", "note": "[CIPROFLOXACIN]", "values": [{"measurement": "MIC", "setting": "Pseudomonas aeruginosa [18]", "result": 16, "unit": "µg/mL"}, {"measurement": "Activity", "setting": "Pseudomonas aeruginosa [6]", "result": "Active"}]}
{"compound": "NC[C@H]1O[C@H](O[C@H]2[C@H](O)[C@@H](O)[C@H](N)C[C@@H]2N)[C@H](N)[C@@H](OCCCc2ccc3ccccc3c2)[C@@H]1OCCCc1ccc2ccccc2c1", "values": [{"measurement": "Activity", "setting": "Pseudomonas aeruginosa [6]", "result": "Active"}]}
{"compound": "CCCCCCCCCO[C@@H]1[C@@H](N)[C@@H](O[C@H]2[C@H](O)[C@@H](OCCCCCCCCC)[C@H](N)C[C@@H]2N)O[C@H](CN)[C@H]1O", "values": [{"measurement": "MIC", "setting": "Staphylococcus aureus [1]", "result": 1, "unit": "µg/mL"}, {"measurement": "MIC", "setting": "Staphylococcus aureus [2]", "result": 1, "unit": "µg/mL"}, {"measurement": "MIC", "setting": "Klebsiella pneumoniae", "result": 4, "unit": "µg/mL"}, {"measurement": "MIC", "setting": "Pseudomonas aeruginosa [3]", "result": "2 to 4", "unit": "µg/mL"}, {"measurement": "MIC", "setting": "Staphylococcus aureus [4]", "result": "2 to 4", "unit": "µg/mL"}, {"measurement": "viability at 24 h, 30 µM", "setting": "[5]", "result": 67.4, "unit": "%"}, {"measurement": "MIC", "setting": "Escherichia coli [7]", "result": "2 to 4", "unit": "µg/mL"}, {"measurement": "MIC", "setting": "Escherichia coli [8]", "result": "2 to 4", "unit": "µg/mL"}, {"measurement": "MIC", "setting": "Pseudomonas aeruginosa [9]", "result": 4, "unit": "µg/mL"}, {"measurement": "MIC", "setting": "Pseudomonas aeruginosa [10]", "result": "2 to 4", "unit": "µg/mL"}, {"measurement": "viability at 24 h, 10 µM", "setting": "[11]", "result": 86.7, "unit": "%"}, {"measurement": "MIC", "setting": "Acinetobacter lwoffii [12]", "result": 2, "unit": "µg/mL"}, {"measurement": "MIC", "setting": "Pseudomonas aeruginosa [13]", "result": "4 to 8", "unit": "µg/mL"}, {"measurement": "MIC", "setting": "Pseudomonas aeruginosa [19]", "result": 4, "unit": "µg/mL"}, {"measurement": "MIC", "setting": "Acinetobacter lwoffii [14]", "result": 16, "unit": "µg/mL"}, {"measurement": "MIC", "setting": "Escherichia coli [15]", "result": "2 to 4", "unit": "µg/mL"}]}
